In data set [1] the test system is Mus musculus. The experiment in a line: Anticonvulsant activity in Albino mouse assessed as protection against pentylenetetrazole-induced seizures at 100 mg/kg, ip administered 1 hr before pentylenetetrazole challenge. It counts as functional. The note with it: route intraperitoneal. A digest of the protocol:
(§1)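 Male albino mice (25–30 g), housed in groups of 10 and acclimated ≥2 days with free food and water. Test agent suspended in water with 2% Tween 80 and given ip. PTZ 112 mg/kg ip injected 1 h later. Mice without generalized convulsions scored as protected, expressed as % protection. PD50 by log-linear regression of dose-response across 50, 100, 200 mg/kg.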

Data set [2] relates to Mus musculus. The experiment in a line: Anticonvulsant activity against strychnine-induced seizures in Albino mouse assessed as survival time at 100 mg/kg, po administered 1 hr before strychnine challenge. The class given is functional.
Data set [3] is described as follows: Dissociation constant, pKa of the compound. The class given is physicochemical. A digest of the protocol:
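Spectrophotometric pKa. Spectra of ionized and unionized forms recorded in 0.1 M HCl and 0.1 M NaOH with DMF. Absorbance read at the wavelength of maximal difference in phosphate buffer (Na2HPO4/KH2PO4, 0.15 M) with DMF at pH 7.6, 7.4, 7 and 6.8. pKa = pH + log[(Ai−A)/(A−Au)], averaged with SD.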

The subject of data set [4] is Mus musculus. The data set is described as follows: Anticonvulsant activity in Albino mouse assessed as protection against pentylenetetrazole-induced seizures at 50 mg/kg, ip administered 1 hr before pentylenetetrazole challenge. It counts as functional. The note with it: route intraperitoneal. Summed up: as §1
The test system of data set [5] is Mus musculus. The data set is described as follows: Anticonvulsant activity in Albino mouse assessed as protection against pentylenetetrazole-induced seizures at 200 mg/kg, ip administered 1 hr before pentylenetetrazole challenge. The class given is functional. The note with it: route intraperitoneal. Summed up: as §1
Data set [6] has as its system Mus musculus. The experiment in a line: Anticonvulsant activity in ip dosed Albino mouse assessed as protection against pentylenetetrazole-induced seizures administered 1 hr before pentylenetetrazole challenge. The class given is functional. The note with it: read-out: PD50. Summed up: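 PTZ model in male albino mice (25–30 g), 10 per group. Test agents suspended in water with 2% Tween 80 and given ip at graded doses (50, 100, 200 mg/kg). Pentylenetetrazole 112 mg/kg ip given 1 h later. Absence of generalized convulsions scored as protection. PD50 obtained by log-linear regression of dose–response curves.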

The test system of data set [7] is Mus musculus. The data set is described as follows: Anticonvulsant activity in Albino mouse assessed as protection against pentylenetetrazole-induced seizures at 30 mg/kg, ip administered 1 hr before pentylenetetrazole challenge. It counts as functional. The note with it: route intraperitoneal. A digest of the protocol:
(§2)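 Male albino mice (25–30 g), housed 10 per group and acclimated for at least 2 days. Dosed ip, suspended in water with 2% Tween 80. Pentylenetetrazole 112 mg/kg ip given 1 h later. Mice without generalized convulsions counted as protected; reported as % protection.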

Data set [8] deals with Mus musculus. The experiment in a line: Anticonvulsant activity in Albino mouse assessed as protection against pentylenetetrazole-induced seizures at 10 mg/kg, ip administered 1 hr before pentylenetetrazole challenge. The class given is functional. The note with it: route intraperitoneal. A digest of the protocol: as §2
In data set [9] the test system is Mus musculus. The experiment in a line: Anticonvulsant activity in Albino mouse assessed as protection against pentylenetetrazole-induced seizures at 20 mg/kg, ip administered 1 hr before pentylenetetrazole challenge. The note with it: route intraperitoneal. It counts as functional. Summed up:
as §2

The nature of data set [10]: Toxicity against Albino mouse assessed as mortality after 24 hrs. The class given is organism-based. The note with it: in vivo. Summed up: (§3)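 Male albino mice (25–30 g), groups of 8. Single injected doses at equal log intervals (400, 800, 1600, 3200 mg/kg), bracketed by preliminary no-kill and LD100 doses. Deaths counted at 24 h. LD50 calculated by the Spearman–Karber method.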

In data set [11] the test system is Mus musculus. The data set is described as follows: Toxicity against Albino mouse assessed as mortality at 400 mg/kg after 24 hrs. The class given is organism-based. Set-up: dose 400 mg/kg. The note with it: in vivo. Summed up: as §3
The test system of data set [12] is Mus musculus. The experiment in a line: Toxicity against Albino mouse assessed as mortality at 3200 mg/kg after 24 hrs. The class given is organism-based. Set-up: dose 3200 mg/kg. The note with it: in vivo. A digest of the protocol:
as §3

Consider 20 compounds from ChEMBL document CHEMBL1150357, “Synthesis and preliminary evaluation of some substituted coumarins as anticonvulsant agents” (Bioorg Med Chem, 2008).

A word on the pKa: it is the negative logarithm of the acid dissociation constant. The low end stands for a stronger acid or weaker base, the high end for a weaker acid or stronger base. A word on the LD50: it is the dose expected to kill half of the subjects tested.

As for `CCN1C(=O)CS/C1=N/c1ccc2oc(=O)ccc2c1`, the Activity in data set [1] is 30%.

`CCOC(=O)c1s/c(=N/c2ccc3oc(=O)ccc3c2)n(C2CCCCC2)c1C`: the Survival in [2] came out at 3.14 min. Also, the Activity in [1] was 60%.

For the compound `O=c1ccc2cc(NC(=S)NC3CCCCC3)ccc2o1`, in data set [2], the Survival amounted to 5.02 min. In data set [1], the Activity turned out to be 30%.

For the compound `CCOC(=O)c1s/c(=N/c2ccc3oc(=O)ccc3c2)n(C)c1C`, the Activity in [1] is on record as 0%.

Turning to `CCNc1nc2ccc3oc(=O)ccc3c2s1`, the Survival in [2] is 6.26 min.

In the case of `CCN1C(=O)/C(=C/c2ccc(Cl)cc2)S/C1=N/c1ccc2oc(=O)ccc2c1`, in data set [2], the Survival turned out to be 5.18 min.

Consider `CCn1c(-c2ccc(Br)cc2)cs/c1=N/c1ccc2oc(=O)ccc2c1`, for which the Survival in data set [2] came out at 8.36 min. For the same compound, in data set [1], the Activity is reported as 30%.

On to `COc1ccc(-c2cs/c(=N/c3ccc4oc(=O)ccc4c3)n2-c2ccc(Cl)cc2)cc1`, for which the Activity in data set [1] is listed as 30%.

Take `O=C(CCl)Nc1nc2ccc3oc(=O)ccc3c2s1`: the Survival in data set [2] amounted to 4.4 min. Further, the Activity in [1] is on record as 0%.

Consider `O=C1CS/C(=N/c2nc3ccc4oc(=O)ccc4c3s2)N1`, for which the Survival in [2] is listed as 5.44 min. Further, the Activity in [1] is given as 40%.

For the compound `CCn1c(-c2ccc(OC)cc2)cs/c1=N/c1ccc2oc(=O)ccc2c1`, the Survival in [2] turned out to be 7.55 min. In data set [3], this compound yielded a pKa of 7.63. Also, the Activity was determined as 60% in data set [1], 20% in data set [4] and 60% in data set [5]. The ED50 in data set [6] came out at 138 mg/kg.

For the compound `O=c1ccc2cc(NC(=S)Nc3ccc(Cl)cc3)ccc2o1`, the Survival in [2] was found to be 5.33 min. In addition, in data set [1], the Activity came out at 20%.

For the compound `CCNC(=S)Nc1ccc2oc(=O)ccc2c1`, in data set [2], the Survival is 3.92 min. In [3], this compound registered a pKa of 5.62. Also, the figures for the Activity in data set [1], in [4] and in data set [5] were 60%, 20% and 70%, respectively. Moreover, the ED50 in [6] stood at 125 mg/kg.

For `COc1ccc(-c2cs/c(=N/c3ccc4oc(=O)ccc4c3)n2C2CCCCC2)cc1`, in data set [2], the Survival was 4.5 min. Besides, the Activity in data set [1] amounted to 20%.

Turning to `CCC1(c2ccccc2)C(=O)NC(=O)NC1=O` [PHENOBARBITAL], the Activity in [7] is listed as 90%; in data set [8], 40%; in data set [9], 70%. The ED50 in data set [6] amounted to 16 mg/kg.

`CCN1C(=O)/C(=C/c2ccc([N+](=O)[O-])cc2)S/C1=N/c1ccc2oc(=O)ccc2c1`: the Survival in data set [2] came out at 4.85 min. In addition, the Activity in data set [1] turned out to be 30%.

For `CCOC(=O)c1s/c(=N/c2ccc3oc(=O)ccc3c2)n(CC)c1C`, in data set [2], the Survival is reported as 5 min. In addition, the 50% lethal dose (LD50) at 24 h in data set [10] worked out at 1450 mg/kg. The pKa in data set [3] came to 7.44. The Activity in data set [1] was 80%; in data set [4] it was 30%; in data set [5], 90%; in data set [11] it was “Non-toxic”; in data set [12] it was “Toxic”. The ED50 in data set [6] stood at 95 mg/kg.

`CNc1nc2ccc3oc(=O)ccc3c2s1`: in [1], the Activity stood at 0%.

Turning to `O=C1NC(=O)C(c2ccccc2)(c2ccccc2)N1` [PHENYTOIN], the Survival in data set [2] worked out at 13.8 min.

Consider `CCCN1C(=O)CS/C1=N/c1ccc2oc(=O)ccc2c1`, for which the Survival in [2] was 5.4 min.
